The values below come from PubChem BioAssay AID493176 (Broad Institute, 2011).

Results filed as inconclusive are left out. Activity calls are given as the source filed them.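 The calls were made as follows: active = every replicate test active, with falling luminescence and half-maximal potency within ten times the top tested dose; inconclusive = tests disagree, or partial flat loss or unreliable fit; inactive = all tests inactive, flat or rising signal or weak potency.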

The test system of the first experiment is HMLE_shECad viability, CellTiter-Glo luminescence, 72 h. Briefly: killing of breast cancer stem-like cells, dose response, cell-based, HMLE_shECad, CellTiter-Glo luminescence, dry powder, set 3 (AID 493176).
Settings: not given
Summed up: (§1)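 Material: E-cadherin-knockdown HMLE cells (HMLE_shECad), CSC-like | Amount: 2000 cells/well | Buffer or medium: Serum-free CSC medium | Doses: Pin-transferred compounds | Times: ≥4 h adherence, ~70-74 h compound exposure, 37 °C, 5% CO2 | Detection: CellTiter-Glo luminescence, reagent diluted 1:3 in PBS | Measure: Cell viability derived from luminescence signal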
On the technique in general: In ATP-based viability assays light output follows the ATP content of the culture.
For orientation: AC50 means the midpoint of the concentration-response curve, whichever way the signal moves. For the compound `O=C(COc1ccc(Cl)cc1Cl)N/N=C/c1ccc[nH]1`, the AC50 is 5.91 µM.
For `C/C(=N\NC(=O)c1cc(-c2cccc([N+](=O)[O-])c2)n[nH]1)c1ccccc1O`, the AC50 is 8.72 µM.
For the compound `Cc1csc(NC(=O)c2ccc(COc3ccccc3)o2)n1`, the half-maximal activity concentration (AC50) is 12.3 µM.
As for `CCCCCCc1cc2cc(S(=O)(=O)c3ccc(Cl)cc3)c(=O)oc2cc1O`, the AC50 was 2.2 µM.
As to `CC(C)(C)c1ccc2c(c1)OC(C(=O)NN=Cc1ccc[nH]1)CO2` (mixture of isomers), the AC50 is 2.21 µM.
Turning to `Nc1cc(Cl)ccc1Oc1ccc2ccccc2c1`, the AC50 is 10.5 µM.
Turning to `CC(C)CC(=O)NC(NC(=S)Nc1sc2c(c1C#N)CCCC2)C(Cl)(Cl)Cl` (stereo unspecified), the AC50 was 0.619 µM.
`Cc1cc(C)nc(NC(=O)/C=C/c2cccs2)c1`: the AC50 is 5.95 µM.
Consider `CCN1C(=O)/C(=C\N2CCN(c3cccc(Cl)c3)CC2)SC1=S`, for which the AC50 is 4.92 µM.
On the same count and under the same terms, then `CN(c1ccccc1)S(=O)(=O)c1ccc(-c2ccccc2)cc1`, with 12.7 µM; and `CC(C)c1ccc(/C=C/C(=O)NC2=NCCS2)cc1`, with 7.96 µM; and `Cc1onc(-c2ccccc2)c1C(=O)Nc1sc2c(c1C#N)CCC(C)C2` (stereo unspecified), with 7.81 µM.
Same read-out and setting: under `CC(=O)c1cccc(NS(=O)(=O)c2cc(-c3cnc(C4CC4)o3)ccc2C)c1` stands 1.02 µM.
`Cc1ccc2nc(NC(=O)c3cccc(-c4cc5ccccc5oc4=O)c3)sc2c1`: the AC50 was 5.37 µM.
As for `O=C(Nc1ccccc1N1CCCC1)c1cccc(-c2cc3ccccc3oc2=O)c1`, the AC50 was 10 µM.

Tested on in the next experiment: not listed separately
Described as above. To be noted: HMLE_shECad viability, CellTiter-Glo luminescence, 72 h; at 19.5 µM (top of the series). The method in brief: as §1
For `O=C(c1ccccc1)c1coc2ccc(O)c(Br)c12`, the activity change, negative = inhibition was 1.46% (inactive).
